In ChEMBL document CHEMBL4229344 (Eur J Med Chem, 2018):
Calls of active or inactive are those of the source. The calls are words filed in the database; no cut-off is given here.

Experiments:
[1] = target: Mitogen-activated protein kinase kinase kinase 11 (Homo sapiens) (UniProt Q16584); experiment: Binding affinity to wild-type human partial length MLK3 (I77 to W399 residues) expressed in bacterial expression system assessed as residual binding level at 1 uM by Kinomescan method relative to control
[2] = target: BMP-2-inducible protein kinase (Homo sapiens) (UniProt Q9NSY1); experiment: Binding affinity to wild-type human partial length BIKE (S34 to N329 residues) expressed in bacterial expression system assessed as residual binding level at 1 uM by Kinomescan method relative to control
In short: (§1)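 Single-concentration KINOMEscan (DiscoverX) binding screen at 1 μM against a panel of 468 purified kinases and mutants. The read-out is binding relative to control.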

[3] = tested on: Receptor-type tyrosine-protein kinase FLT3 (Homo sapiens), P36888 [UNDEFINED MUTATION]; experiment: Binding affinity to human partial length FLT3 ITD/F691L double mutant expressed in bacterial expression system assessed as residual binding level at 1 uM by Kinomescan method relative to control
In short: (§2)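 Kinome-wide single-concentration binding screen (KINOMEscan) at 1 μM against a panel of 468 purified kinases and mutants. Read-out is relative binding of each kinase compared with control. Selectivity across the panel was summarised as an S(10) score.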

[4] = target: Phosphatidylinositol 4-kinase beta (Homo sapiens) (UniProt Q9UBF8); experiment: Binding affinity to wild-type human full length PIK4CB (M1 to M828 residues) expressed in mammalian expression system assessed as residual binding level at 1 uM by Kinomescan method relative to control; in short: as §1
[5] = target: Serine/threonine-protein kinase Sgk3 (Homo sapiens) (UniProt Q96BR1); experiment: Binding affinity to wild-type human partial length SGK3 (M119 to L496 residues) expressed in mammalian expression system assessed as residual binding level at 1 uM by Kinomescan method relative to control
In short: (§3)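 KINOMEscan competition binding against a panel of 468 purified kinases/mutants, compound tested at 1 μM; readout is relative binding activity versus control.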

[6] = target: Serine/threonine-protein kinase PAK 4 (Homo sapiens) (UniProt O96013); experiment: Binding affinity to wild-type human partial length PAK4 (Q144 to R438 residues) expressed in bacterial expression system assessed as residual binding level at 1 uM by Kinomescan method relative to control
[7] = target: Vascular endothelial growth factor receptor 2 (Homo sapiens) (UniProt P35968); experiment: Binding affinity to wild-type human partial length VEGFR2 (R787 to P1253 residues) expressed in mammalian expression system assessed as residual binding level at 1 uM by Kinomescan method relative to control; in short: as §3
[8] = target: Ribosomal protein S6 kinase alpha-1 (Homo sapiens) (UniProt Q15418); experiment: Binding affinity to wild-type human partial length N-terminal RSK1 Kinase domain 1 (M1 to E388 residues) expressed in bacterial expression system assessed as residual binding level at 1 uM by Kinomescan method relative to control
NCI-H1703 = experiment: Antiproliferative activity against human NCI-H1703 cells after 72 hrs in presence of PDGF-AA by CellTiter-Glo or CCK-8 assay; type: functional; conditions: NCI-H1703, 72 h
In short: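 Cells in RPMI 1640 with 10% FBS at 37 °C, 5% CO2, seeded at 1–3 × 10^4 cells/mL with serial compound dilutions for 72 h. Viability read by CellTiter-Glo luminescence or CCK-8 absorbance (450/655 nm), normalized to DMSO control.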

[9] = target: High affinity nerve growth factor receptor (Homo sapiens) (UniProt P04629); experiment: Binding affinity to wild-type human partial length TRKA (G475 to G790 residues) expressed in mammalian expression system assessed as residual binding level at 1 uM by Kinomescan method relative to control
EOL1 = experiment: Antitumor activity against human EOL-1 cells xenografted in nu/nu mouse assessed as tumor growth inhibition at 25 to 100 mg/kg/day, ip; type: functional, organism-based
In short: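 Female nu/nu mice, six weeks old; 5 million EOL-1 cells in PBS mixed 1:1 with Matrigel, injected subcutaneously in the right flank. Dosing began once tumors reached 200–400 mm3, with randomization into groups of 6. Daily IP dosing at 25.0, 50.0 or 100 mg/kg/d in 0.5% methocellulose/0.4% Tween80 in water, or vehicle alone, for 14 days. Tumor volume = (W2×L)/2, measured daily. Final tumor weights were also recorded.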

[10] = target: Serine/threonine-protein kinase WNK4 (Homo sapiens) (UniProt Q96J92); experiment: Binding affinity to wild-type human partial length WNK4 (A31 to D461 residues) expressed in mammalian expression system assessed as residual binding level at 1 uM by Kinomescan method relative to control
[11] = target: Platelet-derived growth factor receptor alpha (Homo sapiens, UniProt P16234); experiment: Inhibition of PDGFRalpha in human EOL-1 cells assessed as decrease in STAT3 phosphorylation at Y705 residue up to 300 nM after 2 hrs by Western blot analysis; type: cell-based
[12] = target: Cyclin-dependent kinase-like 3 (Homo sapiens) (UniProt Q8IVW4); experiment: Binding affinity to wild-type human partial length CDKL3 (M1 to D327 residues) expressed in bacterial expression system assessed as residual binding level at 1 uM by Kinomescan method relative to control
In short: (§4)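 Kinome-wide competition binding screen against a panel of 468 purified kinases/mutants, with the test compound at a single concentration of 1 μM. Read-out is the relative binding activity of each kinase in the presence of compound.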

[13] = target: Mast/stem cell growth factor receptor Kit (Homo sapiens, UniProt P10721); experiment: Inhibition of c-KIT (unknown origin) using poly(4:1 Glu,Tyr) peptide as substrate preincubated for 1 hr followed by addition of ATP and measured after 30 mins by ADP-Glo bioluminescence assay
[14] = target: Cyclin-dependent kinase 18 (Homo sapiens) (UniProt Q07002); experiment: Binding affinity to wild-type human full length PCTK3 (M3 to F474 residues) expressed in bacterial expression system assessed as residual binding level at 1 uM by Kinomescan method relative to control; in short: as §1
[15] = target: Cyclin-dependent kinase 16 (Homo sapiens) (UniProt Q00536); experiment: Binding affinity to wild-type human partial length PCTK1 (G160 to A474 residues) expressed in mammalian expression system assessed as residual binding level at 1 uM by Kinomescan method relative to control
[16] = tested on: Phosphatidylinositol 4,5-bisphosphate 3-kinase catalytic subunit alpha isoform (Homo sapiens), P42336 [E545K]; experiment: Binding affinity to human partial length PIK3CA E545K mutant (R108 to N1068 residues) expressed in mammalian expression system assessed as residual binding level at 1 uM by Kinomescan method relative to control; in short: as §2
[17] = tested on: Epidermal growth factor receptor (Homo sapiens), P00533 [L861Q]; experiment: Binding affinity to human partial length EGFR L861Q mutant (R669 to V1011 residues) expressed in bacterial expression system assessed as residual binding level at 1 uM by Kinomescan method relative to control; in short: as §2
[18] = target: Serine/threonine-protein kinase DCLK3 (Homo sapiens) (UniProt Q9C098); experiment: Binding affinity to wild-type human partial length DCAMKL3 (E140 to V628 residues) expressed in bacterial expression system assessed as residual binding level at 1 uM by Kinomescan method relative to control; in short: as §4

Chain of Serine/threonine-protein kinase WNK4 (Homo sapiens) (Q96J92 whole entry, the tested form may be a part): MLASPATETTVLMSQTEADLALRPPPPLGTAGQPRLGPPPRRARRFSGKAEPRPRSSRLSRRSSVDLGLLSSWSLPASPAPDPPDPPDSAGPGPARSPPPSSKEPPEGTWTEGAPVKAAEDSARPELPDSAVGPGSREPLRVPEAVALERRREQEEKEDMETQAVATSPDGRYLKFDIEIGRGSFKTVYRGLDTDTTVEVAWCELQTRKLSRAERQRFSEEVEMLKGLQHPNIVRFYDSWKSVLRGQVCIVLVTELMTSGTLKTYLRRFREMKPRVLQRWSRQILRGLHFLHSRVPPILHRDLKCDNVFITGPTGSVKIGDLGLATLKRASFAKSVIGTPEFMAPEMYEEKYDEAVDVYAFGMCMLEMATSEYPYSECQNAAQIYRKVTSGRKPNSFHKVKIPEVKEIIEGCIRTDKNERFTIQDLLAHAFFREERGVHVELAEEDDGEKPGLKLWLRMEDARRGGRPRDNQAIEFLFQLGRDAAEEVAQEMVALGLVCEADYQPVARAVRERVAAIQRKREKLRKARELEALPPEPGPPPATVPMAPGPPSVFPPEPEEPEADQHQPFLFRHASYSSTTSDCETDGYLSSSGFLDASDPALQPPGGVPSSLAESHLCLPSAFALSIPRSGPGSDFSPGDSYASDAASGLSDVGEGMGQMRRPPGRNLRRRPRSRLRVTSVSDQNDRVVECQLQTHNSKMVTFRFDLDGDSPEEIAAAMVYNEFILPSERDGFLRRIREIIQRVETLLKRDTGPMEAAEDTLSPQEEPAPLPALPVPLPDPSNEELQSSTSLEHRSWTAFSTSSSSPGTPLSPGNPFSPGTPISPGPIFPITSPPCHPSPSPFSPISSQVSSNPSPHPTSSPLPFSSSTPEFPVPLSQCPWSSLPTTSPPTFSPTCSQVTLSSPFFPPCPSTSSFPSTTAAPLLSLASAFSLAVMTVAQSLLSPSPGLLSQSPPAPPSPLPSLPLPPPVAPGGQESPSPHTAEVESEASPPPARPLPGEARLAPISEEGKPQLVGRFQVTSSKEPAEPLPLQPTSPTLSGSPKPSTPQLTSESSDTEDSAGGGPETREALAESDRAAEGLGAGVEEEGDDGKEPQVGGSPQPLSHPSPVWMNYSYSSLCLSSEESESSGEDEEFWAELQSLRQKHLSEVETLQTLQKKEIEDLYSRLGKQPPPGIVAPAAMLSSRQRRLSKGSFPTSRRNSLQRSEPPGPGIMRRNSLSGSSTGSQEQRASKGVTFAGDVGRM
Chain of Vascular endothelial growth factor receptor 2 (Homo sapiens) (P35968 whole entry, the tested form may be a part): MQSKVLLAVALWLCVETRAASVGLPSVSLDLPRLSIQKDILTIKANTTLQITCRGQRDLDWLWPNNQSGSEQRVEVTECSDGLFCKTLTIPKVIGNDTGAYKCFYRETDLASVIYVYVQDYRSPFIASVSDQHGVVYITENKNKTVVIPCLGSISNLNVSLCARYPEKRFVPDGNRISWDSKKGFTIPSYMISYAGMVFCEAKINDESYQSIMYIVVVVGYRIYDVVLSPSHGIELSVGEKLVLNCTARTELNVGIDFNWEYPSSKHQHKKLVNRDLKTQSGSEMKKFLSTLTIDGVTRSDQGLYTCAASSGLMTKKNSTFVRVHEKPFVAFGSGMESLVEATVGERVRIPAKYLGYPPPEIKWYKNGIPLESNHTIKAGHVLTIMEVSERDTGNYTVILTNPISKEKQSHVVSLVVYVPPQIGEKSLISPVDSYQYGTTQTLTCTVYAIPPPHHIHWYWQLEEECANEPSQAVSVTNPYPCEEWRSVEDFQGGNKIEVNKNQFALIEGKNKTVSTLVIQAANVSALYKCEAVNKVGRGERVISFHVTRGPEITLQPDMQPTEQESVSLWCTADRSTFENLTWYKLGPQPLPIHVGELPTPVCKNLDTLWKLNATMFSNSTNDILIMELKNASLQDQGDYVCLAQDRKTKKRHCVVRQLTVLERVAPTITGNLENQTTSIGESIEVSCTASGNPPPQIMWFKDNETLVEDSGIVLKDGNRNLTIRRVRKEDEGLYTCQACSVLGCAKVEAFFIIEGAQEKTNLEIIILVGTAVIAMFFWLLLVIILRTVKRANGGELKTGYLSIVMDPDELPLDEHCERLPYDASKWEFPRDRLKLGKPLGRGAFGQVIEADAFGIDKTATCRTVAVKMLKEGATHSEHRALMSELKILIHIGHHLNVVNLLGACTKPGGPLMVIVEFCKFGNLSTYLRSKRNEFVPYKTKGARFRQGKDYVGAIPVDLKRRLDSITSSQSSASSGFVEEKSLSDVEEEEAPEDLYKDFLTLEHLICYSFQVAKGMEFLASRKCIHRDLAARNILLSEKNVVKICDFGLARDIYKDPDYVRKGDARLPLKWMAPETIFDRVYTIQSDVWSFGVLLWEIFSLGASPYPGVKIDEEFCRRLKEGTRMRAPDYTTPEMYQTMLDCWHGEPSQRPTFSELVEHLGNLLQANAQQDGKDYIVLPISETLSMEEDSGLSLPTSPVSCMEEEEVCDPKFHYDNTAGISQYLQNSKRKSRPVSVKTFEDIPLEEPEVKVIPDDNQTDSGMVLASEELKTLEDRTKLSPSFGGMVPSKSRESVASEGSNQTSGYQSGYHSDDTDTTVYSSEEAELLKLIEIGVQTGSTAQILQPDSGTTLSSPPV
Chain of High affinity nerve growth factor receptor (Homo sapiens) (P04629 33-796 limits assumed): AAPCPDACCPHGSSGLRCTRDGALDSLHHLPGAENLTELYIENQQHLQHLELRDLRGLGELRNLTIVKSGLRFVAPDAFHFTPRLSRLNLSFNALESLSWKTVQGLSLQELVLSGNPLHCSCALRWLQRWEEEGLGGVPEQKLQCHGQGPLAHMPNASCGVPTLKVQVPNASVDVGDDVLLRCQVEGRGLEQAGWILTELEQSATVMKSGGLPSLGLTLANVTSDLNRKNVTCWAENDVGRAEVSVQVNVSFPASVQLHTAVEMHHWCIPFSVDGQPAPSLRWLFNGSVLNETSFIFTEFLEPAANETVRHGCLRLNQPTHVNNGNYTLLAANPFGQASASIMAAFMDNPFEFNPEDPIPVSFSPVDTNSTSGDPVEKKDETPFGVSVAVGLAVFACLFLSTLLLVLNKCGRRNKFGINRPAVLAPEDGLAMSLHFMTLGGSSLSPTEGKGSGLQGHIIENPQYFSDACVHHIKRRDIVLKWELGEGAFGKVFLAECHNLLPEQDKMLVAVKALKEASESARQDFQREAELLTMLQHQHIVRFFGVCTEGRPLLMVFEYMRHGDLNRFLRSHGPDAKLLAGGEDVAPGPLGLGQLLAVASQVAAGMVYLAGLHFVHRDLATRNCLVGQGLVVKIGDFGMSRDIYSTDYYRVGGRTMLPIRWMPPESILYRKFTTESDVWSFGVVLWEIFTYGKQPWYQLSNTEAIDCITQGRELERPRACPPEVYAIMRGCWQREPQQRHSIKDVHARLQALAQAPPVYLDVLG
Chain of Cyclin-dependent kinase 18 (Homo sapiens) (Q07002 whole entry, the tested form may be a part): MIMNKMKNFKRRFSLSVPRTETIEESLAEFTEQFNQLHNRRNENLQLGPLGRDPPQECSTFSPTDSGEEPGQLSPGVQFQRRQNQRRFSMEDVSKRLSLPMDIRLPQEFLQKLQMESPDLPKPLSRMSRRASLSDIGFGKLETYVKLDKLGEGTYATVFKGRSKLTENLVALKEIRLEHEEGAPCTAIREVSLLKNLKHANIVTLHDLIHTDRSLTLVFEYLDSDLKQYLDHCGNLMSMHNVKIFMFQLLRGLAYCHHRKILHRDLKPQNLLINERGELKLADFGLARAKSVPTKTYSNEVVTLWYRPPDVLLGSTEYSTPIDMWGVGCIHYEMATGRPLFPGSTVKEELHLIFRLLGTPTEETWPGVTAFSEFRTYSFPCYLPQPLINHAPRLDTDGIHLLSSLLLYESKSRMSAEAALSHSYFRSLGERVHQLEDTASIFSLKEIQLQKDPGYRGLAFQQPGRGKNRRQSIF
Chain of Cyclin-dependent kinase-like 3 (Homo sapiens) (Q8IVW4 whole entry, looked up, the tested form may be a part): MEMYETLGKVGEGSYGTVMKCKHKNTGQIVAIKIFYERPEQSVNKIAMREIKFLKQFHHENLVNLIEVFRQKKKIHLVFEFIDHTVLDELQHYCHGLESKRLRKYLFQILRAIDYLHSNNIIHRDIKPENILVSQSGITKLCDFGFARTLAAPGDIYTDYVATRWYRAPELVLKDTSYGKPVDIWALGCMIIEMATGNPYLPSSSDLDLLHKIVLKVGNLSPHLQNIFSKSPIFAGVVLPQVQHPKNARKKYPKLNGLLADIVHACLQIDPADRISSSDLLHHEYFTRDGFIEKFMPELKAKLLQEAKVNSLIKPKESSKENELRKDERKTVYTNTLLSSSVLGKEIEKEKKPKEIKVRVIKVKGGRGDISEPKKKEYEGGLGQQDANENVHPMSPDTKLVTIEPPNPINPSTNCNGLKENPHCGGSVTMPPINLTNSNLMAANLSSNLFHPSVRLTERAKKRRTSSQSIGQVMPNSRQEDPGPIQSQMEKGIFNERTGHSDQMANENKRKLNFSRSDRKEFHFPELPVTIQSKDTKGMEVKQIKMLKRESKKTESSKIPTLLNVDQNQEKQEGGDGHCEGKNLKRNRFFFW
Chain of Cyclin-dependent kinase 16 (Homo sapiens) (Q00536 whole entry, the tested form may be a part, canonical isoform): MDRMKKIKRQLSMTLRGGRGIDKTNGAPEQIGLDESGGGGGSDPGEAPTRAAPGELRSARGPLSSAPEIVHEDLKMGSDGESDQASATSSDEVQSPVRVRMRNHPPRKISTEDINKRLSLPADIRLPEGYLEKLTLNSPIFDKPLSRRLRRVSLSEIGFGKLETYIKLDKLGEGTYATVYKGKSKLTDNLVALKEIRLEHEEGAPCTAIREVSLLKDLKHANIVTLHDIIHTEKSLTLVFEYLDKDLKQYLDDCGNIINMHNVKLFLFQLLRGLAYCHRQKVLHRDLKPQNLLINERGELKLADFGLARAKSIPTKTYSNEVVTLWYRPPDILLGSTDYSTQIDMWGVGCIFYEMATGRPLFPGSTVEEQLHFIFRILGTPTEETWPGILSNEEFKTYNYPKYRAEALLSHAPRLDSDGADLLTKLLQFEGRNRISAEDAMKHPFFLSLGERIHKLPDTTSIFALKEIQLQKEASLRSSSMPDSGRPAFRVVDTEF

Cc1ccc(NC(=O)c2ccc(CN(CCN(C)C)C(=O)c3cccnc3)cc2)cc1Nc1nccc(-c2cccnc2)n1
Activity [1]: 100% | Activity [2]: 99% | Activity [3]: 100% | Activity [4]: 100% | Activity [5]: 92% | Activity [6]: 98% | Activity [7]: 92% | Activity [8]: 99% | GI50 (NCI-H1703): 2990 nM | Activity [9]: 95% | TGI (EOL1): Dose-dependent effect | Activity [10]: 100% | inhibition [11]: Active | Activity [12]: 91% | IC50 [13]: > 10000 nM | Activity [14]: 95% | Activity [15]: 100% | Activity [16]: 87% | Activity [17]: 99% | Activity [18]: 89%
